Assay results from ChEMBL document CHEMBL4428053, “Application of a Parallel Synthetic Strategy in the Discovery of Biaryl Acyl Sulfonamides as Efficient and Selective NaV1.7 Inhibitors” (J Med Chem, 2016).
Values after ≈ are worked out from the molar mass of the structure shown. Active and inactive are the calls of the source. The rule behind the calls is not given here.

Tests used:
[1] = target: T1, Sodium channel protein type 9 subunit alpha (Homo sapiens, UniProt Q15858); assay: Inhibition of human Nav1.7 expressed in HEK293 cells assessed as tonic block at pulse 1 by ionworks quattro electrophysiology assay; assay type: cell-based
T1 sequence (Q15858 whole entry): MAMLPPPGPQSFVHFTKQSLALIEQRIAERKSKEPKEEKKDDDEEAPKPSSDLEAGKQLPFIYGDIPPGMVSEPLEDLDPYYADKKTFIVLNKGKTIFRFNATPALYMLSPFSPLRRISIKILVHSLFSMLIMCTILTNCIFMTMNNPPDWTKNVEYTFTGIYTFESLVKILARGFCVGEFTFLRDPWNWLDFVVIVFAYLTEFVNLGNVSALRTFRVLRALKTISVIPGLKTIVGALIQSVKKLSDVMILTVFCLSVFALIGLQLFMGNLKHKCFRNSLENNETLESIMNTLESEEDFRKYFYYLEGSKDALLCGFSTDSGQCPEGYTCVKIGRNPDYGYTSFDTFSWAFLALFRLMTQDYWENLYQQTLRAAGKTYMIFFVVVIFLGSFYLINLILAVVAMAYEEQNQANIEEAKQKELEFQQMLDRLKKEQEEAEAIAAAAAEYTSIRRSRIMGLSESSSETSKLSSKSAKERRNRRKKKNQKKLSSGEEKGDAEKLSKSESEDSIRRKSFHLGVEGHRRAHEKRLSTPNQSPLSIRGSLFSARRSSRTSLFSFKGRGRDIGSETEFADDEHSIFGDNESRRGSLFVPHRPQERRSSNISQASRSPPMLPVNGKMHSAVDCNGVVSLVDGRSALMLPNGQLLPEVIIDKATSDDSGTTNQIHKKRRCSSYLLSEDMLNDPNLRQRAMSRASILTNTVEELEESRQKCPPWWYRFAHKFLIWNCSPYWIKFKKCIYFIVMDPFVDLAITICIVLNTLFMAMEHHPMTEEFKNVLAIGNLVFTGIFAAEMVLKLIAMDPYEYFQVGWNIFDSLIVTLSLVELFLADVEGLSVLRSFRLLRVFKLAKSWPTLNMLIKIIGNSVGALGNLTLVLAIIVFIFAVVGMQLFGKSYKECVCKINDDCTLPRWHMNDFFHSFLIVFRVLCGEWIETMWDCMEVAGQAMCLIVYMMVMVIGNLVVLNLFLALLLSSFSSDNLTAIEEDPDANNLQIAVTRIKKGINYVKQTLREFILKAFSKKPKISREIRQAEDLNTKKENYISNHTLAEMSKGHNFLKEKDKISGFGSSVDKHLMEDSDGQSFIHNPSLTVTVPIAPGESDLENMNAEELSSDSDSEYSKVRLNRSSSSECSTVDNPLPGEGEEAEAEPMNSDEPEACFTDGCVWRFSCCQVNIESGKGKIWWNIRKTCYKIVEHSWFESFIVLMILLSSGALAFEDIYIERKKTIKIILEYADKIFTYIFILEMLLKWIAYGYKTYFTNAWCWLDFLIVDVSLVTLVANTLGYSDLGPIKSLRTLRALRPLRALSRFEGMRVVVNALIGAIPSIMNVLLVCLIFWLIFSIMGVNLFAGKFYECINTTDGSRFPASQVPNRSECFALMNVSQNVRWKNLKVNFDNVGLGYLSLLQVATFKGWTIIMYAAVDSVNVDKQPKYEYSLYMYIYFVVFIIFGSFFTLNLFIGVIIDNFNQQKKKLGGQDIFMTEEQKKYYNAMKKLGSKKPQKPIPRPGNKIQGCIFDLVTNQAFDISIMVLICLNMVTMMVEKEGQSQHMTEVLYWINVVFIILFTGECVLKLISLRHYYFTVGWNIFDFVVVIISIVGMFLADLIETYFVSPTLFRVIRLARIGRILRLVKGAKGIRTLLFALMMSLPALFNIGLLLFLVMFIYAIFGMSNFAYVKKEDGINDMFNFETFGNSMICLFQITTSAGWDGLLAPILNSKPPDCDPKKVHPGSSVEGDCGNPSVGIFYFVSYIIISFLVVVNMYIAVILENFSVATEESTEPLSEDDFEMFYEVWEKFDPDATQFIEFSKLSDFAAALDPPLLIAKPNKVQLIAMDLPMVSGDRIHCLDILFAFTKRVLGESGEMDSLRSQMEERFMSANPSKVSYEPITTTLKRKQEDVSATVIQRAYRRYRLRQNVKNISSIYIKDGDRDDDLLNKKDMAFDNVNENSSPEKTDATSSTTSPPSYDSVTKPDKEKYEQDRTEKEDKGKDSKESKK

[2] = Free plasma concentration in naive C57BL/6 mouse assessed as effect on basic locomotor movement at 100 mg/kg, po measured after 4 hrs for 60 mins by open field test; assay type: ADME, organism-based; conditions: in vivo
Summary of the method: (§1)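 Naive mice were dosed orally with vehicle or test article at 30, 100 or 300 mg/kg (n = 10 per group). Total basic movement in an open-field arena was recorded after dosing, and unbound plasma concentration was reported per dose.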

[3] = Toxicity in naive C57BL/6 mouse assessed as effect on basic locomotor movement at 300 mg/kg, po measured after 4 hrs for 60 mins by open field test; assay type: organism-based; conditions: in vivo; summary of the method: as §1
[4] = Toxicity in C57BL/6 mouse assessed as reduction in locomotor activity at 100 mg/kg, po for 4 hrs by open field test; conditions: in vivo
[5] = target: Voltage-gated inwardly rectifying potassium channel KCNH2 (Homo sapiens, UniProt Q12809)
[6] = Unbound plasma concentration in C57BL/6 mouse model of histamine-induced scratching at 100 mg/kg, po administered 4 hrs prior to histamine challenge; assay type: ADME, organism-based; conditions: in vivo
Summary of the method: (§2)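 Mice were dosed orally with vehicle, diphenhydramine (30 mg/kg, n = 8) or test article at 30 (n = 9), 100 (n = 10) or 300 (n = 10) mg/kg; vehicle n = 12. All groups received histamine intradermally. Total scratch bouts were counted, with unbound plasma concentration reported per dose. Statistics: one-way ANOVA with Dunnett's test versus vehicle.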

[7] = target: T1, Sodium channel protein type 9 subunit alpha; assay: Inhibition of human Nav1.7 expressed in HEK293 cells assessed as reduction in peak inward current by manual whole cell patch clamp electrophysiology assay; assay type: cell-based
[8] = in vitro; conditions: rat, liver microsomes
[9] = target: Sodium channel protein type 10 subunit alpha (Homo sapiens, UniProt Q9Y5Y9); assay: Inhibition of human Nav1.8 expressed in CHO cells assessed as reduction in peak inward current by manual whole cell patch clamp electrophysiology assay; assay type: cell-based
[10] = Free plasma concentration in naive C57BL/6 mouse assessed as effect on basic locomotor movement at 300 mg/kg, po measured after 4 hrs for 60 mins by open field test; assay type: ADME, organism-based; conditions: in vivo; summary of the method: as §1
[11] = target: T1, Sodium channel protein type 9 subunit alpha; assay: Inhibition of human Nav1.7 expressed in HEK293 cells incubated for 3 to 5 mins at -125 mV holding potential by electrophysiology assay; assay type: cell-based
[12] = target: T1, Sodium channel protein type 9 subunit alpha; assay: Inhibition of human Nav1.7 at resting/closed state expressed in HEK293 cells at -140 mV holding potential by manual whole cell patch clamp electrophysiology assay; assay type: cell-based
[13] = physchem; conditions: fasted state simulated intestinal fluid, pH 6.8
[14] = Unbound plasma concentration in C57BL/6 mouse model of histamine-induced scratching at 300 mg/kg, po administered 4 hrs prior to histamine challenge; assay type: ADME, organism-based; conditions: in vivo; summary of the method: as §2
[15] = target: Cytochrome P450 3A4 (Homo sapiens, UniProt P08684)
[16] = target: Sodium channel protein type 9 subunit alpha (Mus musculus, UniProt Q62205); assay: Inhibition of mouse Nav1.7 expressed in HEK293 cells incubated for 3 to 5 mins at -125 mV holding potential by electrophysiology assay; assay type: cell-based
[17] = target: Sodium channel protein type 3 subunit alpha (Homo sapiens, UniProt Q9NY46); assay: Inhibition of human Nav1.3 expressed in CHO cells assessed as reduction in peak inward current by manual whole cell patch clamp electrophysiology assay; assay type: cell-based
[18] = test system: Mus musculus; assay: In vivo inhibition of Nav1.7 in C57BL/6 mouse assessed as reduction in histamine-induced scratching bouts at 300 mg/kg, po administered 4 hrs prior to histamine challenge measured for 15 mins; assay type: functional; conditions: C57BL/6, po; summary of the method: as §2
[19] = target: Sodium channel protein type 4 subunit alpha (Homo sapiens, UniProt P35499); assay: Inhibition of human Nav1.4 expressed in HEK293 cells assessed as reduction in peak inward current by manual whole cell patch clamp electrophysiology assay; assay type: cell-based
[20] = in vitro; conditions: human, liver microsomes
[21] = target: Sodium channel protein type 9 subunit alpha (Rattus norvegicus, UniProt O08562); assay: Inhibition of rat Nav1.7 expressed in HEK293T cells incubated for 3 to 5 mins at -125 mV holding potential by electrophysiology assay; assay type: cell-based
[22] = Clearance in Harlan rat at 1 mg/kg, iv by LC-MS/MS analysis; assay type: ADME, organism-based; conditions: in vivo
Summary of the method: (§3)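 Male fed rats. The IV dose was given in 100% DMSO. The oral dose was given in 1% Tween 80, 2% HPMC, 97% water/NaOH (pH 8.5).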

[23] = Apparent passive permeability in MDCK cells at 5 uM after 120 mins by LC/MS/MS analysis; assay type: ADME, cell-based, Canis lupus familiaris; conditions: dog
[24] = test system: Mus musculus; assay: In vivo inhibition of Nav1.7 in C57BL/6 mouse assessed as unbound plasma concentration required to reduce histamine-induced scratching bouts at 100 mg/kg, po administered 4 hrs prior to histamine challenge measured for 15 mins; assay type: functional, organism-based; summary of the method: as §2
[25] = Volume of distribution in Harlan rat at 1 mg/kg, iv by LC-MS/MS analysis; assay type: ADME, organism-based; conditions: in vivo; summary of the method: as §3
[26] = target: Sodium channel protein type 8 subunit alpha (Homo sapiens, UniProt Q9UQD0); assay: Inhibition of human Nav1.6 expressed in HEK293 cells assessed as reduction in peak inward current by manual whole cell patch clamp electrophysiology assay; assay type: cell-based
Sequence of Sodium channel protein type 8 subunit alpha (Q9UQD0 whole entry): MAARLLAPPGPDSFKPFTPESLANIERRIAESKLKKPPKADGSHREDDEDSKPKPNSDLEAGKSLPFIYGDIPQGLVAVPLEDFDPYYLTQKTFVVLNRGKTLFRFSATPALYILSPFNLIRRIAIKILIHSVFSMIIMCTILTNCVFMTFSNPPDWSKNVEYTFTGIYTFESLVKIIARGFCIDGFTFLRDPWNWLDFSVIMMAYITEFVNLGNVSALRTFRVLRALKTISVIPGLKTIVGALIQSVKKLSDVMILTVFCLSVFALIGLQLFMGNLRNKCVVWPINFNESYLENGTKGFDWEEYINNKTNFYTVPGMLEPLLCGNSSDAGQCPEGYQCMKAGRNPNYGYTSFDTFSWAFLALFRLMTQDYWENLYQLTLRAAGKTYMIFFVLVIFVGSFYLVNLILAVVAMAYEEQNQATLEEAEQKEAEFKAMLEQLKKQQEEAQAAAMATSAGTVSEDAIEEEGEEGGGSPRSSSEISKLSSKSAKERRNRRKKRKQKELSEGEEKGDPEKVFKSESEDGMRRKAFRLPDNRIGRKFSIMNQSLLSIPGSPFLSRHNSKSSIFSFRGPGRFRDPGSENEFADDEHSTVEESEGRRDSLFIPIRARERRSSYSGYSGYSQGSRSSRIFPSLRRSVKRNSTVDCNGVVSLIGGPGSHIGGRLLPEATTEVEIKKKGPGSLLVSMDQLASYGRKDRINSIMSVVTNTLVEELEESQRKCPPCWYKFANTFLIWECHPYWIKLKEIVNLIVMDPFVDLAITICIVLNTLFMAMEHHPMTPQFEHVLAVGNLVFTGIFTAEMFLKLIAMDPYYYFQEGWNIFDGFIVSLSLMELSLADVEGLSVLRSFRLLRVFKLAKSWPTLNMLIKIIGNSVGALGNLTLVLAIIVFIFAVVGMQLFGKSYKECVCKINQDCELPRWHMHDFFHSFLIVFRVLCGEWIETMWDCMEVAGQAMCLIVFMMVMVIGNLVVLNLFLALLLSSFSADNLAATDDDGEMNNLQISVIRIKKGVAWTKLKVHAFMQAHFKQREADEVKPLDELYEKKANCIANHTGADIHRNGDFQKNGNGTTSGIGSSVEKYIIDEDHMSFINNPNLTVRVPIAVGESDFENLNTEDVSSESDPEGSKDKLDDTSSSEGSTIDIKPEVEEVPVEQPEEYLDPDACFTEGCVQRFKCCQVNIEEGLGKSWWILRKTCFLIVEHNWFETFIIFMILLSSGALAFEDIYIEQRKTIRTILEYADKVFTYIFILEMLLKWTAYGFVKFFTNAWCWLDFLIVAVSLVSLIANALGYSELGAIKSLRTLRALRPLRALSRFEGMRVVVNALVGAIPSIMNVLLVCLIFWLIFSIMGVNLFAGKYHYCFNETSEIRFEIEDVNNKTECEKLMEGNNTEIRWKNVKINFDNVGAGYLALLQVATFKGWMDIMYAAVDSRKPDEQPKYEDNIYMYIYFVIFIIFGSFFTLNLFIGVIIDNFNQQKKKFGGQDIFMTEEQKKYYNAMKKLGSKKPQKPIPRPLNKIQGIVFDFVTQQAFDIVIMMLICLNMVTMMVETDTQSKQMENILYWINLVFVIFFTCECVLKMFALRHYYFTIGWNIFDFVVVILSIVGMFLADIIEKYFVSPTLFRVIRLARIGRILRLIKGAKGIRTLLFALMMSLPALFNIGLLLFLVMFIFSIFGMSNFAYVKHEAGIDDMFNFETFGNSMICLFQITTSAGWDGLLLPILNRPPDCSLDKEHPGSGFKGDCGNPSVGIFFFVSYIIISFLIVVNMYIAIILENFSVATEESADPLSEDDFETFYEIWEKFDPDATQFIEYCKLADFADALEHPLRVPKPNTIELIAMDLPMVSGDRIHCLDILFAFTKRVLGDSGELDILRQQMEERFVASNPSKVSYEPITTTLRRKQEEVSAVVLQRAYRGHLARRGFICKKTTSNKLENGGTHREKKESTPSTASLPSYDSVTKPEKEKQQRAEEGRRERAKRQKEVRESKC

[27] = target: Cytochrome P450 2C9 (Homo sapiens, UniProt P11712)
Sequence of Cytochrome P450 2C9 (P11712 whole entry): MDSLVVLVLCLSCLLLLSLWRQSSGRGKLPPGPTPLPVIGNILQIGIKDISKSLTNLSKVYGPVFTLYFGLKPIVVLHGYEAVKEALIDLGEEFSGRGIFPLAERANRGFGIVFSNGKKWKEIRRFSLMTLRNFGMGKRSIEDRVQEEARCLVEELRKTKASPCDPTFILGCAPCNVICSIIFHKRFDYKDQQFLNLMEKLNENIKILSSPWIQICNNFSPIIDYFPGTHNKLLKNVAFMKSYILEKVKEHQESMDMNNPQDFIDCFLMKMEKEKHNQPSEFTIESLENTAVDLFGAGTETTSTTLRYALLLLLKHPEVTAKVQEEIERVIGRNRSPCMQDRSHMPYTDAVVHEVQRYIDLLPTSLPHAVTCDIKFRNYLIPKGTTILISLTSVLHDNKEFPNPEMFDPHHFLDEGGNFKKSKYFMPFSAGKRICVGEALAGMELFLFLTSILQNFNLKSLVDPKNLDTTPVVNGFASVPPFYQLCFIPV

[28] = Plasma protein binding in Harlan rat at 1 mg/kg, iv by LC-MS/MS analysis; assay type: ADME, organism-based; conditions: read-out: PPB (converted)
[29] = target: T1, Sodium channel protein type 9 subunit alpha; assay: Inhibition of human Nav1.7 at 20% inactivated state expressed in HEK293 cells at -140 mV holding potential followed by channel inactivation by manual whole cell patch clamp electrophysiology assay; assay type: cell-based
Summary of the method: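 Tested on channels about 20% inactivated.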

[30] = physchem; conditions: PBS, pH 7.4
[31] = Unbound plasma concentration in C57BL/6 mouse model of histamine-induced scratching at 30 mg/kg, po administered 4 hrs prior to histamine challenge; assay type: ADME, organism-based; conditions: in vivo; summary of the method: as §2
[32] = target: Cytochrome P450 2D6 (Homo sapiens, UniProt P10635)
Sequence of Cytochrome P450 2D6 (P10635 whole entry): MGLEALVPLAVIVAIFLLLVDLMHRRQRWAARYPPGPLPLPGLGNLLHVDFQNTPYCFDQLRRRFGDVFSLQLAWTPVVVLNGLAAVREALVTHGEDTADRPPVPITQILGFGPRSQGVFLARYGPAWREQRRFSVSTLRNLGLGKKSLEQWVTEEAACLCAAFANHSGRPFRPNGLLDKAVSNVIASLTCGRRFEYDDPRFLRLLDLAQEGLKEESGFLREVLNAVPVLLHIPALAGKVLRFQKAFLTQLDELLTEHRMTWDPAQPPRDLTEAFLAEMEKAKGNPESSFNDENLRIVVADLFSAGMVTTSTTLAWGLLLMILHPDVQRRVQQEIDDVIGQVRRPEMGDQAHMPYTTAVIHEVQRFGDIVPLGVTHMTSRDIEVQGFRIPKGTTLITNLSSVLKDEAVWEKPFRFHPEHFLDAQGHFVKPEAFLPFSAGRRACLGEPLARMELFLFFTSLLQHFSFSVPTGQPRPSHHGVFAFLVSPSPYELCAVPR

[33] = target: Sodium channel protein type 2 subunit alpha (Homo sapiens, UniProt Q99250); assay: Inhibition of human Nav1.2 expressed in CHO cells assessed as reduction in peak inward current by manual whole cell patch clamp electrophysiology assay; assay type: cell-based
[34] = target: Sodium channel protein type 1 subunit alpha (Homo sapiens, UniProt P35498); assay: Inhibition of human Nav1.1 expressed in HEK293 cells assessed as reduction in peak inward current by manual whole cell patch clamp electrophysiology assay; assay type: cell-based
[35] = target: T1, Sodium channel protein type 9 subunit alpha; assay: Inhibition of human Nav1.7 expressed in HEK293 cells assessed as use-dependent block at pulse 26 by ionworks quattro electrophysiology assay; assay type: cell-based

With `COc1cc(C(=O)NS(C)(=O)=O)c(F)cc1-c1cnc(Oc2cc(F)ccc2F)c(Cl)c1` the IC50 [1] was 44 nM, the “Cp(f)” value [2] was 2.39 µM and the Activity [3] was “Non-Toxic”. The Activity [4] was “Non-Toxic”, the Ki [5] was > 30 µM and the “Cp(f)” value [6] was 1.27 µM. The IC50 [7] was 51 nM, the microsomal CLint at 1 µM [8] was < 14 µL/min/mg and the IC50 [9] was 15.6 µM. For the same molecule, the “Cp(f)” value [10] was 3.72 µM, the IC50 [11] was 69 nM and the IC50 [12] was > 30 µM. The solubility thermodynamic at 24 h [13] was 500 µM (≈ 243 µg/mL), the “Cp(f)” value [14] was 4.16 µM and the IC50 [15] was > 50 µM. The IC50 [16] was 115 nM, the IC50 [17] was 12.5 µM and the inhibition in vivo at 300 mg/kg [18] was 75%. It also gave an IC50 [19] of 1100 nM, a microsomal CLint at 1 µM [20] of 27 µL/min/mg and an IC50 [21] of 3.69 µM. For the same molecule, the clearance [22] was 6.5 mL/min/kg, the Papp at 2 h, 5 µM [23] was 22.4 ×10⁻⁶ cm/s and the Activity [24] was “inactive”. It also gave a Vd [25] of 0.93 L/kg, an IC50 [26] of 9.4 µM and an IC50 [27] of 49.6 µM. The fraction unbound [28] was 0.004, the IC50 [29] was 51 nM and the solubility thermodynamic at 24 h [30] was 398 µM (≈ 194 µg/mL). For the same molecule, the “Cp(f)” value [31] was 0.294 µM, the IC50 [32] was > 50 µM and the IC50 [33] was 9.8 µM. It also gave an IC50 [34] of 8.5 µM and an IC50 [35] of 42 nM.
